Compound activity as filed in PubChem.
PAD4 inh = PAD4 (human) enzyme inhibition; Q9UM07; recombinant PAD4, RCA probe fluorescence polarization; inhibition, % at 6.36 µM; 330,000 tested, 0.41% active; AID 485272;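 active = percent inhibition above a cutoff equal to the mean of all tested compounds plus 3 SD, cut at about 15% in these data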;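 note: 0% = PAD4 with RCA probe and DMSO and 100% = probe without PAD4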
PRMT1 FP inh = PRMT1 (human) inhibition, primary screen. Q99873. recombinant PRMT1, activity-based probe fluorescence polarization. inhibition, % at 2.79 µM. 370,000 tested, 1.3% active. AID 652257;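 active = inhibition above about 21% made by adding two undisclosed values, limit read from the data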
GSTO1 inh = GSTO1 inhibition, counter-screen for RBBP9 inhibitors. P78417. recombinant GSTO1, activity-based probe fluorescence polarization. inhibition, % at 5.96 µM. 300,000 tested, 1.1% active. AID 1974;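 active = inhibition above the campaign mean inhibition plus 3 SD, cut at about 35% in these data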;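 note: 0% = GSTO1-1 with DMSO and 100% = wells lacking GSTO1-1 enzyme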
TDP2 absorb = blocks human TDP2 phosphodiesterase activity; O95551; recombinant TDP2, T5PNP hydrolysis, p-nitrophenol absorbance 415 nm; inhibition, % at 12.8 µM; 370,000 tested, 0.34% active; AID 720702;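 active = inhibition above the mean of all tested compounds plus 3 SD, set per campaign, cut at about 25% in these data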;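 note: 0% = DMSO with enzyme and 100% = buffer with substrate but no TDP2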
Target sequence (O95551 whole entry, looked up): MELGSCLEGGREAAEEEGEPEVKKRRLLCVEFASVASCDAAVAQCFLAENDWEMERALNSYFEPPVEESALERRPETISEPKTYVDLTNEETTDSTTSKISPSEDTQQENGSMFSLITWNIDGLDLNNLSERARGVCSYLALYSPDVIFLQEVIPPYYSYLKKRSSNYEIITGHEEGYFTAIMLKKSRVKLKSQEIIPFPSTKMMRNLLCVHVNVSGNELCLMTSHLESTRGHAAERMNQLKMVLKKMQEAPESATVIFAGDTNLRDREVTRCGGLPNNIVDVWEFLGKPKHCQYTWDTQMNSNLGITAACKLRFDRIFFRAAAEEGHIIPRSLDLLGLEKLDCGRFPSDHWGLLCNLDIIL
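Assay system: recombinant human TDP2 / Reagent: T5PNP substrate at 5 mM, a TopII-DNA adduct mimic / Measured by: epi absorbance from released p-nitrophenol / Evaluation: % inhibition relative to enzyme-containing and enzyme-free wells / Control set: enzyme-free and DMSO wells / Replicates: each compound tested once, singlicate / Schedule: enzyme reaction with compound for 2 h at 37 °C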
CTSL1 counter = blocks F. hepatica cathepsin L1 in PFM18AAP counter-screen; inhibition, % at 5.96 µM; recombinant F. hepatica cathepsin L1, Z-Leu-Arg-MCA fluorescence; AID 1906; 300,000 tested, 0.49% active;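 active = inhibition above the mean of all tested compounds plus 3 SD, set per screening campaign, cut at about 17% in these data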;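 note: 0% = plate median of test compound wells and 100% = 1 µM Z-Phe-Ala-diazomethylketone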
PRMT1 confirm = confirmation of human PRMT1 inhibitors | shares compounds with PRMT1 FP inh | recombinant His-PRMT1, activity-based probe fluorescence polarization | inhibition, % at 2.79 µM | 3,300 tested, 42% active;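 active = mean inhibition across replicates above the hit cutoff derived for the earlier primary screen, cut at about 22% in these data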
* marks the source's active call; other numbers are inactive results; . = no result shown. An excerpt weighted towards active compounds, which were near 2.5% of everything screened.

SMILES | PAD4 inh | PRMT1 FP inh | GSTO1 inh | TDP2 absorb | CTSL1 counter | PRMT1 confirm
CC1=C(O)C(=O)C(C2=C(O)C(=O)C(C)=C(O)C2=O)=C(O)C1=O | . | 29* | . | -6 | . | 34*
CCN1CCCCC(NC(=O)c2cc(OC)c(OC)c(OC)c2)C1=O (centres undefined) | . | -5 | . | -10 | . | .
COc1cc(N=Nc2ccc(C)cc2S(N)(=O)=O)c(C)cc1N | . | -3 | . | -16 | . | .
C(=C\c1ccco1)/c1ccc2ccccc2n1 | -3 | 38* | 12 | -18 | -3 | 12
CCOC(=O)C1=C(N)Oc2c(c(=O)[nH]c3ccccc23)C1c1ccccc1 (centres undefined) | -2 | 58* | -8 | 1 | 2 | 20
Cn1ccnc1C(O)c1cc(C(C)(C)C)c(O)c(C(C)(C)C)c1 (centres undefined) | -5 | 37* | 11 | -5 | -2 | 13
O=C(OC12CCCN(C1)/C(=C/c1ccc(Cl)cc1)C2)c1ccc(F)cc1 (centres undefined) | . | -1 | . | 0 | . | .
CC(C)C[C@H](NC(=O)OC(C)(C)C)c1nnc(SCc2cccc(F)c2)o1 | 6 | 4 | 1 | -8 | 12 | .
O=C(CSCC(=O)c1ccccc1)Nc1ccccc1Cl | 0 | 99* | 1 | 2 | -3 | 28*
O=C1C=CC(=Nc2ccc3c(c2)C(=O)c2ccccc2-3)O1 | . | 12 | . | -5 | . | .
CCCCCCn1c(=O)[nH]c2nc3cc(N)c(C)cc3nc2c1=O | . | 132* | . | 1 | . | 123*
CC1CCN(CC(=O)N2CCc3ccccc32)CC1 | -2 | -4 | 4 | -18 | -2 | .
O=C1S/C(=C\C=C\c2ccco2)C(=O)N1c1ccccc1 | -7 | 40* | 2 | -4 | -1 | 9
Cc1sc(NC(=O)CSc2ncn(-c3ccccc3)n2)nc1-c1ccccc1 | 2 | 4 | -4 | -11 | 2 | .
Cc1cc2nc(-c3ccc(SCc4ccc(C(=O)O)cc4)nc3)[nH]c2cc1C | -7 | 26* | -64 | -6 | 3 | 22*
Cc1[nH]nc2c1C1(CCN(Cc3ccccc3)CC1)C(C#N)=C(N)O2 | -10 | 34* | 2 | -1 | -3 | 1
O=C1C=CC(=Nc2ccc(F)cc2)O1 | . | 50* | . | 3 | . | 79*
CCN1CC=C2C(C1)C(c1ccc(Cl)s1)C(C#N)=C(N)C2(C#N)C#N (centres undefined) | 6 | 30* | 8 | -8 | 3 | 36*
Cc1ccc(C(=O)N/C(=C/c2ccco2)C(=O)NCc2ccco2)cc1 | 0 | 11 | 3 | -2 | 6 | .
CCOC(=O)c1ccc(N=C2SC(C(=O)NC)CC(=O)N2Cc2ccc(F)cc2)cc1 (centres undefined) | -8 | 0 | 4 | 14 | 1 | .
O=C(CSc1nnc(-c2cccnc2)n1Cc1ccco1)Nc1ccc(Cl)cc1 | . | 1 | . | 9 | . | .
Cc1ccc(-n2c(Cc3cccs3)nnc2SCc2ccc(C#N)cc2)cc1 | . | -3 | . | -1 | . | .
COc1ccc(C(=S)N2CCCCCC2)cc1 | 3 | 26* | -3 | -13 | -4 | 13
CC(=O)Nc1ccc(SCCCC(=O)c2ccccc2)cc1 | 4 | 35* | 7 | -1 | 1 | 39*
O=C(c1c(F)cccc1F)N1CCC(Oc2cccnc2)CC1 | . | 0 | . | 5 | . | .
O=C(OCC#CCSc1nnc(-c2cccc3ccccc23)o1)c1ccc(C(F)(F)F)cc1 | . | 0 | . | 4 | . | .
COc1ccc(CC(=O)NCc2ccc3c(c2)cc(C)n3C)cc1OC | -7 | 1 | 10 | 0 | 2 | .
COc1ccc(-c2ccc3c(n2)CCCN3Cc2ccccc2C(F)(F)F)cc1 | . | -2 | . | -8 | . | .
